{"source": "ChEMBL document CHEMBL4325893", "about": "“Synthesis and antibacterial profiles of targeted triclosan derivatives” (2019)", "key": {"Staphylococcus aureus [1]": {"system": "Staphylococcus aureus", "experiment": "Antibacterial activity against Staphylococcus aureus ATCC 6538 after 18 hrs", "assay_type": "functional", "details": "ATCC 6538, 18 h", "procedure,_shortened": "(§1)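 Broth microdilution in Nutrient Broth No. 2; stocks in ethanol diluted to 0.01–128 µg/ml (triclosan) or 0.25–256 µg/ml (glycosides). Overnight 37 °C NB2 cultures diluted 1 in 10^4 in saline and added to the dilutions. Incubation at 37 °C with agitation, OD read every 15 min; MIC is the lowest concentration preventing any OD rise after 18 h.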"}, "Staphylococcus aureus [2]": {"system": "Staphylococcus aureus", "experiment": "Antibacterial activity against Staphylococcus aureus ATCC 6538P after 18 hrs", "assay_type": "functional", "procedure,_shortened": "as §1"}, "Staphylococcus aureus [3]": {"system": "Staphylococcus aureus", "experiment": "Antibacterial activity against Staphylococcus aureus ATCC 9144 after 18 hrs", "assay_type": "functional", "details": "ATCC 9144, 18 h", "procedure,_shortened": "as §1"}, "Staphylococcus aureus [4]": {"system": "Staphylococcus aureus", "experiment": "Antibacterial activity against Staphylococcus aureus ATCC 25923 after 18 hrs", "assay_type": "functional", "details": "ATCC 25923, 18 h", "procedure,_shortened": "as §1"}, "Staphylococcus aureus [5]": {"system": "Staphylococcus aureus", "experiment": "Antibacterial activity against Staphylococcus aureus ATCC 29213 after 18 hrs", "assay_type": "functional", "details": "ATCC 29213, 18 h", "procedure,_shortened": "as §1"}, "Staphylococcus aureus [6]": {"system": "Staphylococcus aureus", "experiment": "Antibacterial activity against Staphylococcus aureus NCTC 13758 after 18 hrs", "assay_type": "functional", "details": "NCTC 13758, 18 h", "procedure,_shortened": "as §1"}, "Staphylococcus aureus [7]": {"system": "Staphylococcus aureus", "experiment": "Antibacterial activity against Staphylococcus aureus OCC 104 after 18 hrs", "assay_type": "functional", "details": "OCC 104, 18 h", "procedure,_shortened": "as §1"}, "Staphylococcus aureus [8]": {"system": "Staphylococcus aureus", "experiment": "Antibacterial activity against Staphylococcus aureus OCC 106 after 18 hrs", "assay_type": "functional", "details": "OCC 106, 18 h", "procedure,_shortened": "as §1"}, "[9]": {"system": "Staphylococcus epidermidis", "experiment": "Antibacterial activity against Staphylococcus epidermidis 155 after 18 hrs", "assay_type": "functional", "details": "Staphylococcus epidermidis, 155, 18 h", "procedure,_shortened": "as §1"}, "[10]": {"system": "Staphylococcus epidermidis", "experiment": "Antibacterial activity against Staphylococcus epidermidis ATCC 12228 after 18 hrs", "assay_type": "functional", "details": "ATCC 12228, 18 h", "procedure,_shortened": "as §1"}, "[11]": {"system": "Staphylococcus epidermidis", "experiment": "Antibacterial activity against Staphylococcus epidermidis ATCC 14990 after 18 hrs", "assay_type": "functional", "details": "ATCC 14990, 18 h", "procedure,_shortened": "as §1"}, "[12]": {"system": "Staphylococcus haemolyticus", "experiment": "Antibacterial activity against Staphylococcus haemolyticus OCC 2223 after 18 hrs", "assay_type": "functional", "details": "OCC 2223, 18 h", "procedure,_shortened": "(§2)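 Broth microdilution in Nutrient Broth No. 2. Ethanol stocks were diluted in broth to 0.01–128 µg/ml for triclosan and 0.25–256 µg/ml for glycosides. Overnight 37°C NB2 cultures were diluted 1 in 10^4 in saline and added to the wells. Plates were incubated at 37°C with OD read every 15 min after agitation. MIC was the lowest concentration giving no OD increase at 18 h.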"}, "[13]": {"system": "Staphylococcus saprophyticus", "experiment": "Antibacterial activity against Staphylococcus saprophyticus ATCC 15305 after 18 hrs", "assay_type": "functional", "details": "ATCC 15305, 18 h", "procedure,_shortened": "as §2"}, "Streptococcus agalactiae": {"system": "Streptococcus agalactiae", "experiment": "Antibacterial activity against Streptococcus agalactiae OCC 182 after 18 hrs", "assay_type": "functional", "details": "OCC 182, 18 h", "procedure,_shortened": "as §2"}, "Streptococcus pneumoniae [14]": {"system": "Streptococcus pneumoniae", "experiment": "Antibacterial activity against Streptococcus pneumoniae 6305 after 18 hrs", "assay_type": "functional", "details": "Streptococcus pneumoniae, 6305, 18 h", "procedure,_shortened": "as §2"}, "Streptococcus pneumoniae [15]": {"system": "Streptococcus pneumoniae", "experiment": "Antibacterial activity against Streptococcus pneumoniae ATCC 49619 after 18 hrs", "assay_type": "functional", "details": "ATCC 49619, 18 h", "procedure,_shortened": "as §2"}, "Streptococcus pyogenes": {"system": "Streptococcus pyogenes", "experiment": "Antibacterial activity against Streptococcus pyogenes ATCC 19615 after 18 hrs", "assay_type": "functional", "details": "ATCC 19615, 18 h", "procedure,_shortened": "as §2"}, "Streptococcus viridans": {"system": "Streptococcus viridans", "experiment": "Antibacterial activity against Streptococcus viridans OCC 234 after 18 hrs", "assay_type": "functional", "details": "OCC 234, 18 h", "procedure,_shortened": "as §2"}, "[16]": {"system": "Salmonella enterica subsp. enterica serovar Abony", "experiment": "Antibacterial activity against Salmonella enterica subspecies enterica serotype Abony NCTC 6017 after 18 hrs", "assay_type": "functional", "details": "NCTC 6017, 18 h", "procedure,_shortened": "as §1"}, "[17]": {"experiment": "Antibacterial activity against Salmonella enterica subspecies enterica serotype Arizonae OCC 706 after 18 hrs", "assay_type": "functional, Salmonella enterica subsp. enterica serovar Arizonae", "details": "OCC 706, 18 h", "procedure,_shortened": "as §1"}, "[18]": {"experiment": "Antibacterial activity against Salmonella enterica subspecies enterica serotype Dublin OCC 627 after 18 hrs", "assay_type": "functional, Salmonella enterica subsp. enterica serovar Dublin", "details": "OCC 627, 18 h", "procedure,_shortened": "as §1"}, "Salmonella enteritidis": {"system": "Salmonella enteritidis", "experiment": "Antibacterial activity against Salmonella enterica subspecies enterica serotype Enteritidis 13076 after 18 hrs", "assay_type": "functional, Salmonella enterica subsp. enterica serovar Enteritidis", "details": "Salmonella enterica, 13076, 18 h", "procedure,_shortened": "as §1"}, "[19]": {"experiment": "Antibacterial activity against Salmonella enterica subspecies enterica serotype Indiana OCC 597 after 18 hrs", "assay_type": "functional, Salmonella enterica subsp. enterica serovar Indiana", "details": "OCC 597, 18 h", "procedure,_shortened": "as §1"}, "[20]": {"experiment": "Antibacterial activity against Salmonella enterica subspecies enterica serotype Infantis OCC 2133 after 18 hrs", "assay_type": "functional, Salmonella enterica subsp. enterica serovar Infantis", "details": "OCC 2133, 18 h", "procedure,_shortened": "as §1"}, "[21]": {"experiment": "Antibacterial activity against Salmonella enterica subspecies enterica serotype Nottingham NCTC 7832 after 18 hrs", "assay_type": "functional, Salmonella enterica subsp. enterica serovar Nottingham", "details": "NCTC 7832, 18 h", "procedure,_shortened": "as §1"}, "[22]": {"experiment": "Antibacterial activity against Salmonella enterica subspecies enterica serotype Poona NCTC 4840 after 18 hrs", "assay_type": "functional, Salmonella enterica subsp. enterica serovar Poona", "details": "NCTC 4840, 18 h", "procedure,_shortened": "as §1"}, "[23]": {"experiment": "Antibacterial activity against Salmonella enterica subspecies enterica serotype Pullorum OCC 273 after 18 hrs", "assay_type": "functional, Salmonella enterica subsp. enterica serovar Pullorum", "details": "OCC 273, 18 h", "procedure,_shortened": "as §1"}, "Salmonella typhimurium": {"system": "Salmonella typhimurium", "experiment": "Antibacterial activity against Salmonella enterica subspecies enterica serotype typhimurium ATCC 14028 after 18 hrs", "assay_type": "functional, Salmonella enterica subsp. enterica serovar Typhimurium", "details": "ATCC 14028, 18 h", "procedure,_shortened": "as §1"}, "[24]": {"experiment": "Antibacterial activity against Salmonella enterica subspecies enterica serotype Virchow NCTC 5742 after 18 hrs", "assay_type": "functional, Salmonella enterica subsp. enterica serovar Virchow", "details": "NCTC 5742, 18 h", "procedure,_shortened": "as §1"}}, "data": [{"smiles": "O[C@@H]1[C@H](Oc2cc(Cl)ccc2Oc2ccc(Cl)cc2Cl)OC[C@@H](O)[C@H]1O", "values": [{"measurement": "MIC", "setting": "Staphylococcus aureus [1]", "result": "4 to 8", "unit": "mg/L"}, {"measurement": "MIC", "setting": "Staphylococcus aureus [2]", "result": "4 to 8", "unit": "mg/L"}, {"measurement": "MIC", "setting": "Staphylococcus aureus [3]", "result": "4 to 8", "unit": "mg/L"}, {"measurement": "MIC", "setting": "Staphylococcus aureus [4]", "result": "4 to 8", "unit": "mg/L"}, {"measurement": "MIC", "setting": "Staphylococcus aureus [5]", "result": "4 to 8", "unit": "mg/L"}, {"measurement": "MIC", "setting": "Staphylococcus aureus [6]", "result": "4 to 8", "unit": "mg/L"}, {"measurement": "MIC", "setting": "Staphylococcus aureus [7]", "result": "4 to 8", "unit": "mg/L"}, {"measurement": "MIC", "setting": "Staphylococcus aureus [8]", "result": "4 to 8", "unit": "mg/L"}, {"measurement": "MIC", "setting": "[9]", "result": "8 to 16", "unit": "mg/L"}, {"measurement": "MIC", "setting": "[10]", "result": "8 to 16", "unit": "mg/L"}, {"measurement": "MIC", "setting": "[11]", "result": "8 to 16", "unit": "mg/L"}, {"measurement": "MIC", "setting": "[12]", "result": 128, "unit": "mg/L"}, {"measurement": "MIC", "setting": "[13]", "result": 64, "unit": "mg/L"}, {"measurement": "MIC", "setting": "Streptococcus agalactiae", "result": 128, "unit": "mg/L"}, {"measurement": "MIC", "setting": "Streptococcus pneumoniae [14]", "result": 64, "unit": "mg/L"}, {"measurement": "MIC", "setting": "Streptococcus pneumoniae [15]", "result": 64, "unit": "mg/L"}, {"measurement": "MIC", "setting": "Streptococcus pyogenes", "result": 32, "unit": "mg/L"}, {"measurement": "MIC", "setting": "Streptococcus viridans", "result": 128, "unit": "mg/L"}, {"measurement": "MIC", "setting": "[16]", "result": "32 to 64", "unit": "mg/L"}, {"measurement": "MIC", "setting": "[17]", "result": "32 to 64", "unit": "mg/L"}, {"measurement": "MIC", "setting": "[18]", "result": "32 to 64", "unit": "mg/L"}, {"measurement": "MIC", "setting": "Salmonella enteritidis", "result": "32 to 64", "unit": "mg/L"}, {"measurement": "MIC", "setting": "[19]", "result": "32 to 64", "unit": "mg/L"}, {"measurement": "MIC", "setting": "[20]", "result": "32 to 64", "unit": "mg/L"}, {"measurement": "MIC", "setting": "[21]", "result": "32 to 64", "unit": "mg/L"}, {"measurement": "MIC", "setting": "[22]", "result": "32 to 64", "unit": "mg/L"}, {"measurement": "MIC", "setting": "[23]", "result": "32 to 64", "unit": "mg/L"}, {"measurement": "MIC", "setting": "Salmonella typhimurium", "result": "32 to 64", "unit": "mg/L"}, {"measurement": "MIC", "setting": "[24]", "result": "32 to 64", "unit": "mg/L"}]}]}
